Only some compounds are listed: those with a hit (about 2.5% of all), similar ones and a draw of the others.
TRPC6 activator = mouse TRPC6 channel activators, primary screen, cell-based, HEK293, membrane potential dye | HEK293-TRPC6 membrane potential dye fluorescence; stronger effect = higher value | B-score at 10 µM | 310,000 tested, 0.13% active | AID 2550, 2010 | Short transient receptor potential channel 6 (Mus musculus), Q61143;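 active = B-score of the integrated fluorescence ratio above library mean plus 3 SD, and starting fluorescence ratio within library mean plus 5 SD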;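 also: higher score means more depolarization so channel activation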
TRPC4 inh = inhibitors of mouse TRPC4 channel, primary screen, Fluo4 calcium, HEK293 TRPC4beta/mu-opioid cells. Short transient receptor potential channel 4 (Mus musculus), Q9QUQ5. DAMGO-evoked Fluo4 calcium flux; stronger effect = lower value. B-score at 10 µM. 300,000 tested, 0.39% active. AID 2247, 2010;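 active = B-score over 3 SD under the library average, no early fluorescence shift, positive overall ratio signal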
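material = TRPC4beta/mu-opioid receptor HEK293 cell line | probe or stimulus = sequential submaximal and maximal DAMGO stimulation | compound dosing = one concentration per compound | measured by = Fluo4 Ca2+ flux fluorescence | evaluation = integrated fluorescence ratio relative to baseline, converted to per-well B score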
TRPC6 inh = mouse TRPC6 channel inhibitors, primary screen, cell-based, HEK293, membrane potential dye. Short transient receptor potential channel 6 (Mus musculus), Q61143. ACh-evoked depolarization; stronger effect = lower value. B-score at 10 µM. 310,000 tested, 1.1% active. AID 2553, 2010;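 active = B-score under library mean minus 3 SD, initial fluorescence not abnormally high, positive integrated signal ratio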;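 also: B-score derived from integrated fluorescence ratio over the kinetic read; more negative B-score means stronger inhibition of depolarization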
DSG3 Ab inh = inhibitors of pemphigus antibody binding to DSG3, primary screen, biochemical, bead-based, flow cytometry, scFv-GFP | Desmoglein-3 (Homo sapiens), P32926 | 310,000 tested, 0.48% active | binding (percent of control), % at 10 µM | DSG3-coupled beads, scFv-anti-DSG3-GFP binding; stronger effect = lower value;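 active = binding more than 3 SD below its plate's average and above zero; inconclusive = below that plate limit but binding exactly zero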;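 also: hits lower antibody fragment binding to DSG3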
TRPC4 agonist = activators of mouse TRPC4 channel, primary screen, Fluo4 calcium, HEK293 TRPC4beta/mu-opioid cells; 310,000 tested, 0.49% active; Short transient receptor potential channel 4 (Mus musculus), Q9QUQ5; Fluo4 calcium fluorescence; stronger effect = higher value; B-score at 10 µM;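 active = B-score above 5 SD of library B-scores, and initial fluorescence ratio not above library mean plus 5 SD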;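 also: positive B-score marks a calcium rise read as TRPC4 activation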
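Material: HEK293 stable line with TRPC4beta plus mu-opioid receptor; technique: Fluo4 calcium-sensitive dye fluorescence, kinetic, 1 Hz baseline; timing: Fluo4 dye loading 45 min at room temperature, 110 s recording; controls: assay buffer as low control, maximal DAMGO as high control; read-out: integrated baseline-normalised fluorescence ratio, converted to per-well B score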
TRPC4 potent = positive allosteric modulators of TRPC4, primary screen, cell-based, mouse TRPC4beta, HEK293 mu-opioid, Fluo-4 calcium. DAMGO EC20, Fluo-4 Ca2+ flux; stronger effect = higher value. B-score at 10 µM. 310,000 tested, 0.42% active. AID 2227, 2009;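 active = B-score of calcium response area above 5 SD of library B-scores, with initial fluorescence ratio within 5 SD of library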;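 also: B-score of integrated fluorescence ratio over time as area under calcium response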
* = called active by the depositor; i = inactive; ? = inconclusive; nt = no result shown.

SMILES	TRPC6 activator	TRPC4 inh	TRPC6 inh	DSG3 Ab inh	TRPC4 agonist	TRPC4 potent
CC(=O)c1ccc(OCCCC(=O)N2CCN(S(=O)(=O)c3cc(C)ccc3C)CC2)cc1	i	i	i	101	i	i
Cc1ccc(-n2ncc3c(=O)[nH]c(SCC(=O)N4CCN(c5ccccc5)CC4)nc32)cc1	i	i	i	-32*	i	i
CCCc1cc(-c2n[nH]c(=S)n2CC(C)C)cs1	i	i	i	99	i	13*
C#CCOCCOCCOCCNc1nc(N2CCN(C(=O)C([C@@H](C)CC)n3cc(C(N)COC(=O)C(F)(F)F)nn3)CC2)nc(N2CCN(C(=O)[C@H](Cc3cc4ccccc4[nH]3)n3cc(C(N)CO)nn3)CC2)n1 (some centres not stated)	i	-6*	i	nt	57*	i
ClCc1ncc(-c2ccc(Cl)cc2)o1	i	i	i	101	i	i
C/C(CCc1oc2ccc(Cl)cc2c1-c1ccc(C)o1)=N\O	i	i	i	nt	i	i
CCOP(=O)(OCC)c1nc(-c2ccccc2Cl)oc1N1CCOCC1	i	i	i	87	i	i
O=C(/C=C/c1ccco1)Oc1cc(Br)cc(/C=N/NC(=O)c2ccccc2O)c1	i	i	i	125	i	12*
Cc1onc(-c2ccccc2)c1C(=O)NCCSCc1ccco1	nt	nt	nt	98	nt	nt
Cc1cc(-c2ccccc2)nc(Cl)c1C#N	i	i	i	nt	i	i
CCn1nnc2cc(C(=O)Nc3cccc(S(=O)(=O)N(C)C)c3)ccc21	nt	nt	nt	95	nt	nt
Cc1n[nH]c(=S)n(NC(=O)/C=C/C(=O)Nn2c(=S)[nH]nc(C)c2=O)c1=O	i	i	i	36*	i	i
O=C(Cn1cnc2c(nnn2Cc2ccc(Cl)cc2)c1=O)c1ccccc1	i	i	i	62*	i	i
Cc1cc(C)n(S(=O)(=O)c2ccc(C(C)(C)C)cc2)n1	i	i	-6.6*	102	i	i
COc1ccc(C(=O)c2sc3nc(-c4ccc(OC)cc4)ccc3c2N)cc1	i	i	i	26*	i	i
O=c1cc(-c2ccccc2Cl)oc2c(NS(=O)(=O)c3cc(Cl)cc(Cl)c3O)ccc(O)c12	i	nt	i	100	120*	i
CCOC(=O)c1cc2c(c(-c3ccccc3)n1)[C@H](CCO)N(S(=O)(=O)C(C)(C)C)C2	nt	nt	nt	102	nt	nt
Cc1cc(-c2nn(-c3ccccc3F)cc2CN2CCC(C(N)=O)CC2)c(C)s1	i	i	i	89	i	i
CC1OC(OC2C(OC3C(O[C@H]4CC[C@]5(C)C6C=C[C@]78OC[C@@]9(CC[C@@H](C)[C@H](C)C97)[C@H](O)C[C@@]8(C)[C@]6(C)CC[C@H]5C4(C)C)OC(C)C(O)C3O)OC(CO)C(O)C2O)C(O)C(O)C1O (some centres not stated)	i	i	-5.1*	nt	376*	17*
Cc1ccsc1C(=O)NC1CCCN(Cc2ccc(Cl)cc2)C1 (configuration not stated)	i	i	i	136	75*	i
CCCc1nc2c(sc3nc4c(cc32)COC(C)(C)C4)c(=O)n1CCN(CC)CC	i	i	i	124	i	i
COc1ccc(N2CCN(C(CNC(=O)C(C)C)c3ccc4c(c3)OCO4)CC2)cc1 (configuration not stated)	i	i	i	98	51*	i
COc1ccc(/C=C/C(=O)Oc2cc(O)cc(O)c2)cc1	i	-7*	i	99	i	i
O=C(C[n+]1ccc(/C=N/O)cc1)N(Cc1ccccc1)Cc1ccccc1	i	i	i	114	i	i
Cc1cnc(C(=O)OCC(=O)Nc2c(Cl)cc(Cl)cc2Cl)cn1	nt	nt	nt	105	nt	nt

Source: PubChem BioAssay (several laboratories)
